Source: paper PMC3578425 (Pharmacological research : the official journal of the …, 2010)
Several values for one entry are separate records, joined by “and”; a condition that tells them apart may be missing. Identical values can stand only once. Entries after “also recorded” stand apart in the source; their conditions may differ. Like-named read-outs stand apart in the source and are kept apart here. One block for each molecule: values may come before it.

How the values were obtained:
[1] = biological target: P2Y1 receptors on mouse platelets (Mus musculus, UniProt P49650); assay: [125I]MRS2500 binding assay with intact washed mouse platelets
Summary of the method: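 Mouse washed platelets were prepared by differential centrifugation in Tyrode's buffer, pH 7.3, with 0.35% human serum albumin and apyrase (0.02 U/ml), held at 150,000 platelets/μl at 37°C. Platelet suspension (400 μl in 0.5 ml) was incubated 5 min with [125I]MRS2500 at 20°C or 37°C, with or without competitors. Samples were filtered on GF/C, washed five times with ice-cold buffer, and gamma-counted. Nonspecific binding was defined with 10 μM MRS2179.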

[2] = system: platelets isolated from P2Y1(−/−) mice; assay: [125I]MRS2500 binding to platelets isolated from P2Y1; parameters: species or system mouse
[3] = biological target: P2Y1 receptors on human platelets (Homo sapiens, UniProt P47900); assay: [125I]MRS2500 binding assay with intact washed human platelets; settings: for effect on [125I]MRS2500 binding: competing drug up to 100 μM
human P2Y1 receptor = human P2Y1 receptor (Homo sapiens, UniProt P47900); assay type: binding; settings: for Ki: read-out: Ki, inhibition of [125I]MRS2500 binding, competition curves
P2Y1 receptor = settings: read-out: Kd for the P2Y1 receptor; cited from earlier work
[4] = system: membranes from wild-type insect cells (empty vector-infected Sf9); assay: [125I]MRS2500 binding to membranes from empty vector-infected; settings: wide range of membrane concentrations; nonspecific defined with 30 μM 2MeSADP
[5] = wild-type mouse platelets, 10 μM competitor
[6] = read-out: Ki, inhibition of [125I]MRS2500 binding, human platelets, competition
[7] = P2Y1 receptor-expressing Sf9 membranes
[8] = human platelets, 37°C, data not shown
[9] = approximately 0.3 nM [125I]MRS2500, 300 ng membranes, data not shown

Chain of P2Y1 receptors on mouse platelets (P49650 whole entry): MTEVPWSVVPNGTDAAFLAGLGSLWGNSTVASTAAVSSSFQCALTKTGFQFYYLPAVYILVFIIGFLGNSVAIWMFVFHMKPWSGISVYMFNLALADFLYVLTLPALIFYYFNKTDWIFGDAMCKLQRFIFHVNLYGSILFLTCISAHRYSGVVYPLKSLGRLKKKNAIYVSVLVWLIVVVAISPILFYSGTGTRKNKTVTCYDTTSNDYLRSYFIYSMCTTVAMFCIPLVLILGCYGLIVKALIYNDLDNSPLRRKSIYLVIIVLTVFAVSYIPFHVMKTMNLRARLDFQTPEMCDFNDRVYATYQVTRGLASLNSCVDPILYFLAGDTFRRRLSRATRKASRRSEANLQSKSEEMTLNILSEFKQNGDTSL
Chain of P2Y1 receptors on human platelets (P47900 whole entry): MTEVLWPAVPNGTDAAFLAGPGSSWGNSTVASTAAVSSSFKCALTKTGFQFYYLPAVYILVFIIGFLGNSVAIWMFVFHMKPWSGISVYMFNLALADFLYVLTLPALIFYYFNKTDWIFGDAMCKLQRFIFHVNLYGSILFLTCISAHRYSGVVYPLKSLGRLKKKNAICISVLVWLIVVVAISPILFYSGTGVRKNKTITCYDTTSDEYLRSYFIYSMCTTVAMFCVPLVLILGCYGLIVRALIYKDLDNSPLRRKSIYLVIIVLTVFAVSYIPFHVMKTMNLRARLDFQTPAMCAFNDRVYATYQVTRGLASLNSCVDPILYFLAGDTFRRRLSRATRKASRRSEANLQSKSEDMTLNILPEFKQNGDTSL
Chain of human P2Y1 receptor (P47900 whole entry): as above

Compound: CSc1nc(N)c2ncn([C@@H]3O[C@H](COP(=O)(O)OP(=O)(O)O)[C@@H](O)[C@H]3O)c2n1 [2MeSADP, 2-methylthio-adenosine 5′-diphosphate, reference compound]
effect on [125I]MRS2500 binding [1, 5]: inhibited
effect on residual [125I]MRS2500 binding ([2]; high concentration of competitor): not inhibited

Compound: O=c1ccn([C@@H]2O[C@H](COP(=O)(O)OP(=O)(O)OP(=O)(O)O)[C@@H](O)[C@H]2O)c(=O)[nH]1 [UTP, reference compound]
effect on [125I]MRS2500 binding (human P2Y1 receptor; concentrations up to 30 μM): no effect

Compound: Nc1ncnc2c1ncn2[C@@H]1O[C@H](COP(=O)(O)CP(=O)(O)OP(=O)(O)O)[C@@H](O)[C@H]1O [!!MeATP, reference compound]
effect on [125I]MRS2500 binding ([3]; human platelets): Little effect

Compound: CNc1nc(Cl)nc2c1ncn2[C@H]1C[C@H](OP(=O)(O)O)[C@]2(COP(=O)(O)O)C[C@H]12 [MRS2279, 2-chloro-N^6-methyl-(N)-methanocarba-2′-deoxyadenosine-3′,5′-bisphosphate]
Kd (P2Y1 receptor): ~10 nM

Compound: CSCCNc1nc(SCCC(F)(F)F)nc2c1ncn2[C@@H]1O[C@H](COP(=O)(O)OP(=O)(O)C(Cl)(Cl)P(=O)(O)O)[C@@H](O)[C@H]1O [ARC-69931MX, [dichloro-[[[(2R,3S,4R,5R)-3,4-dihydroxy-5-[6-(2-methylsulfanylethylamino)-2-(3,3,3-trifluoropropylsulfanyl)purin-9-yl]oxolan-2-yl]methoxy-hydroxyphosphoryl]oxy-hydroxyphosphoryl]methyl]phosphonic acid, reference compound]
effect on [125I]MRS2500 binding [1, 5]: no effect
effect on [125I]MRS2500 binding ([3]; human platelets): Little effect

Compound: Nc1ncnc2c1ncn2[C@@H]1O[C@H](COP(=O)(O)OP(=O)(O)O)[C@@H](O)[C@H]1O [ADP, reference compound]
effect on [125I]MRS2500 binding ([1]; wild-type mouse platelets, 100 μM competitor): inhibited
Ki [3, 6]: 15400 ± 9000 nM
Ki (human P2Y1 receptor; [7]): 625 ± 37 nM

Compound: CNc1nc(I)nc2c1ncn2[C@H]1C[C@H](OP(=O)(O)O)[C@]2(COP(=O)(O)O)C[C@H]12 [[^125I]MRS2500, 2-iodo-N^6-methyl-(N)-methanocarba-2′-deoxyadenosine-3′,5′-bisphosphate]
Bmax ([1]; mouse platelets, 20°C, data not shown): 253 sites/platelet
Kd ([1]; read-out: Kd, saturation binding of [125I]MRS2500, mouse platelets, 20°C, data not shown): 0.5 nM
Bmax ([1]; wild-type mouse platelets, 37°C): 229 sites/platelet and 229 ± 23 sites/platelet
specific binding of radioligand [4]: did not specifically bind; also recorded: no specific binding
Bmax (binding sites) ([3]; human platelets, 20°C, data not shown): 147 sites/platelet
Bmax ([3]; human platelets, 37°C): 151 sites/platelet and 151 ± 1 sites/platelet
time binding was stable [3, 8]: at least 15 min
time to apparent steady state binding [3, 8]: 60 to 90 s
time to steady state binding ([3]; intact washed platelets (human or mouse), 20°C or 37°C): ≤ 5 min
Kd ([3]; read-out: Kd, saturation binding of [125I]MRS2500, human platelets, 37°C): 0.61 nM
specific binding of [125I]MRS2500 [2]: not observed
time steady-state binding was maintained (human P2Y1 receptor; [9]): at least 40 min
time to steady state binding (human P2Y1 receptor; [9]): ≤ 20 min
Kd (human P2Y1 receptor; read-out: Kd, saturation binding of [125I]MRS2500, P2Y1 receptor-expressing Sf9 membranes, 4°C, one-site binding): 1.1 ± 0.3 nM
Bmax for P2Y1 receptor expression in Sf9 cells (human P2Y1 receptor; saturation binding of [125I]MRS2500): 13.3 ± 2.2 pmol/mg membrane protein

Compound: CNc1ncnc2c1ncn2[C@H]1C[C@H](OP(=O)(O)O)[C@@H](COP(=O)(O)O)O1 [MRS2179]
effect on [125I]MRS2500 binding [1, 5]: inhibited
Kd (P2Y1 receptor): ~100 nM
Ki [3]: 72.5 ± 17 nM

Compound: Nc1ncnc2c1ncn2[C@@H]1O[C@H](COP(=O)(O)OP(O)(O)=S)[C@@H](O)[C@H]1O [ADP!S, reference compound]
Ki (human P2Y1 receptor; [7]): 1750 ± 750 nM

Other lines, results leading:

Ki [3, 6]: 1.2 ± 0.15 nM
Compound: CNc1nc(I)nc2c1ncn2[C@H]1C[C@H](OP(=O)(O)O)[C@]2(COP(=O)(O)O)C[C@H]12 [MRS2500, 2-iodo-N^6-methyl-(N)-methanocarba-2′-deoxyadenosine 3′,5′-bisphosphate]

effect on [125I]MRS2500 binding [1, 5]: inhibited
Compound: CSc1nc(N)c2ncn([C@H]3[C@H](O)[C@H](O)[C@@]4(COP(=O)(O)OP(=O)(O)O)C[C@H]34)c2n1 [MRS2365, (1′S,2′R,3′S,4′R,5′S)-4-[(6-amino-2-methylthio-9H-purin-9-yl)-1-diphosphoryloxymethyl]bicyclo[3.1.0]hexane-2,3-diol]
